Laboratory results taken from publication PMC10582678 (Clinical and Translational Science, 2023).
Entries after “also recorded” stand apart in the source; their conditions may differ.

Key:
[1] = Preclinical safety in beagles; assay type: in vivo; details: stated in introduction
[2] = Plasma pharmacokinetics, food effect; assay type: in vivo, human; details: 600 mg; for half-life / Tmax: human, plasma, oral; for half-life: T1/2, 600 mg, mean ± SD; for Tmax: median (min, max)
Outline: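 This was a randomized, open-label, two-period crossover in 12 healthy subjects. Each received one oral 600 mg dose fasted then fed, or the reverse, with a 7-day washout. Drug was quantified by validated HPLC-tandem accurate mass spectrometry (calibration 5.00–5000 ng/mL). Parameters came from noncompartmental analysis.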

[3] = Safety, adverse events, multiple ascending doses; assay type: in vivo, human; details: for AEs / Abdominal discomfort / Constipation / Decreased leukocyte count / Decreased lymphocyte count / Decreased neutrophil count / Dermatitis allergic / Dyspepsia / Increased ALT / Increased AST / Increased blood bilirubin / Increased blood creatinine / Lethargy / Mouth ulceration / Oropharyngeal pain / Sinus arrythmia / Upper respiratory tract infection / Increased blood cholesterol / Treatment discontinuation due to AEs / Increased blood triglycerides: n (%)
Outline: (§1)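 Safety was monitored by vital signs, clinical laboratory tests, physical examination, 12-lead ECG, AEs and SAEs. AEs were coded with MedDRA 23.1 and graded by CTCAE 5.0. Subjects were discharged 6 days after the last dose, with a follow-up visit 8–14 days after the last dose. The safety set comprised randomized subjects who received active drug or placebo and had post-dose safety data.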

[4] = system: EGFR, ITK, Lck, SRC, LYN, and JAK3; assay: Selectivity for BTK over other kinases; assay type: biochemical; details: stated in introduction
[5] = Safety, adverse events, whole study; assay type: in vivo, human
Outline: as §1

[6] = 18 subjects, MAD 200 to 600 mg for 10 days
[7] = among 57 subjects who received SN1011

N#CN1C[C@H](n2nc(-c3ccc(Oc4ccc(Cl)cn4)cc3)c(C(N)=O)c2N)CCC12CC2 [SN1011, 5-amino-3-(4-((5-chloro-2-pyridinyl)oxy)phenyl)-1-((6R)-4-cyano-4-azaspiro[2.5]octan-6-yl)-1H-pyrazole-4-carboxamide]
safety profile [1]: acceptable safety profile | AUC0-inf, Geometric Mean Ratio ([2]; fed state to fasted state): 93.76% | AUC0-t, Geometric Mean Ratio ([2]; fed state to fasted state): 92.79% | Cmax, Geometric Mean Ratio ([2]; fed state to fasted state): 97.08% | half-life ([2]; Fasted): 24.3 ± 8.7 h | half-life ([2]; Fed): 26.6 ± 13.3 h | Tmax ([2]; Fasted): 4 h | Tmax ([2]; Fed): 6 h | blood triglycerides increased [3, 6]: 33.3% | leucocyte count decreased [3, 6]: 22.2% | neutrophil count decreased [3, 6]: 27.8% | number of AEs [3, 6]: 34 | subjects who experienced AEs [3, 6]: 66.7% | subjects with at least a treatment-related AE (TRAE) ([3]; 18 subjects, MAD 200 to 600 mg, all grade 1 or 2): 61.1% | AEs ([3]; MAD 200 mg QD, any grade): 3 (50.0) | Abdominal discomfort ([3]; MAD 200 mg QD, any grade): 0 | Constipation ([3]; MAD 200 mg QD, any grade): 0 | Decreased leukocyte count ([3]; MAD 200 mg QD, any grade): 1 (16.7) | Decreased lymphocyte count ([3]; MAD 200 mg QD, any grade): 0 | Decreased neutrophil count ([3]; MAD 200 mg QD, any grade): 1 (16.7) | Dermatitis allergic ([3]; MAD 200 mg QD, any grade): 0 | Dyspepsia ([3]; MAD 200 mg QD, any grade): 0 | Increased ALT ([3]; MAD 200 mg QD, any grade): 1 (16.7) | Increased AST ([3]; MAD 200 mg QD, any grade): 1 (16.7) | Increased blood bilirubin ([3]; MAD 200 mg QD, any grade): 1 (16.7) | Increased blood creatinine ([3]; MAD 200 mg QD, any grade): 0 | Lethargy ([3]; MAD 200 mg QD, any grade): 0 | Mouth ulceration ([3]; MAD 200 mg QD, any grade): 0 | Oropharyngeal pain ([3]; MAD 200 mg QD, any grade): 0 | Sinus arrythmia ([3]; MAD 200 mg QD, any grade): 0 | Upper respiratory tract infection ([3]; MAD 200 mg QD, any grade): 0 | Increased blood cholesterol ([3]; MAD 200 mg QD): 0 | Treatment discontinuation due to AEs ([3]; MAD 200 mg QD): 0 | AEs ([3]; MAD 400 mg QD, any grade): 4 (66.7) | Abdominal discomfort ([3]; MAD 400 mg QD, any grade): 0 | Constipation ([3]; MAD 400 mg QD, any grade): 0 | Decreased leukocyte count ([3]; MAD 400 mg QD, any grade): 1 (16.7) | Decreased lymphocyte count ([3]; MAD 400 mg QD, any grade): 0 | Decreased neutrophil count ([3]; MAD 400 mg QD, any grade): 2 (33.3) | Dermatitis allergic ([3]; MAD 400 mg QD, any grade): 0 | Dyspepsia ([3]; MAD 400 mg QD, any grade): 0 | Increased ALT ([3]; MAD 400 mg QD, any grade): 0 | Increased AST ([3]; MAD 400 mg QD, any grade): 0 | Increased blood bilirubin ([3]; MAD 400 mg QD, any grade): 0 | Increased blood creatinine ([3]; MAD 400 mg QD, any grade): 2 (33.3) | Increased blood triglycerides ([3]; MAD 400 mg QD, any grade): 2 (33.3) | Lethargy ([3]; MAD 400 mg QD, any grade): 0 | Mouth ulceration ([3]; MAD 400 mg QD, any grade): 0 | Sinus arrythmia ([3]; MAD 400 mg QD, any grade): 1 (16.7) | Upper respiratory tract infection ([3]; MAD 400 mg QD, any grade): 1 (16.7) | Increased blood cholesterol ([3]; MAD 400 mg QD): 0 | Treatment discontinuation due to AEs ([3]; MAD 400 mg QD): 0 | AEs ([3]; MAD 600 mg QD, any grade): 5 (83.3) | Abdominal discomfort ([3]; MAD 600 mg QD, any grade): 1 (16.7) | Constipation ([3]; MAD 600 mg QD, any grade): 1 (16.7) | Decreased leukocyte count ([3]; MAD 600 mg QD, any grade): 2 (33.3) | Decreased lymphocyte count ([3]; MAD 600 mg QD, any grade): 1 (16.7) | Decreased neutrophil count ([3]; MAD 600 mg QD, any grade): 2 (33.3) | Dermatitis allergic ([3]; MAD 600 mg QD, any grade): 2 (33.3) | Dyspepsia ([3]; MAD 600 mg QD, any grade): 1 (16.7) | Increased ALT ([3]; MAD 600 mg QD, any grade): 1 (16.7) | Increased AST ([3]; MAD 600 mg QD, any grade): 1 (16.7) | Increased blood bilirubin ([3]; MAD 600 mg QD, any grade): 1 (16.7) | Increased blood creatinine ([3]; MAD 600 mg QD, any grade): 0 | Increased blood triglycerides ([3]; MAD 600 mg QD, any grade): 2 (33.3) | Lethargy ([3]; MAD 600 mg QD, any grade): 1 (16.7) | Mouth ulceration ([3]; MAD 600 mg QD, any grade): 1 (16.7) | Oropharyngeal pain ([3]; MAD 600 mg QD, any grade): 1 (16.7) | Sinus arrythmia ([3]; MAD 600 mg QD, any grade): 0 | Increased blood cholesterol ([3]; MAD 600 mg QD): 0 | Treatment discontinuation due to AEs ([3]; MAD 600 mg QD): 0 | AEs ([3]; MAD All SN1011, N = 18): 12 (66.7) | Abdominal discomfort ([3]; MAD All SN1011, N = 18): 1 (5.6) | Constipation ([3]; MAD All SN1011, N = 18): 1 (5.6) | Decreased leukocyte count ([3]; MAD All SN1011, N = 18): 4 (22.2) | Decreased lymphocyte count ([3]; MAD All SN1011, N = 18): 1 (5.6) | Decreased neutrophil count ([3]; MAD All SN1011, N = 18): 5 (27.8) | Dermatitis allergic ([3]; MAD All SN1011, N = 18): 2 (11.1) | Dyspepsia ([3]; MAD All SN1011, N = 18): 1 (5.6) | Increased ALT ([3]; MAD All SN1011, N = 18): 2 (11.1) | Increased AST ([3]; MAD All SN1011, N = 18): 2 (11.1) | Increased blood bilirubin ([3]; MAD All SN1011, N = 18): 2 (11.1) | Increased blood cholesterol ([3]; MAD All SN1011, N = 18): 0 | Increased blood creatinine ([3]; MAD All SN1011, N = 18): 2 (11.1) | Increased blood triglycerides ([3]; MAD All SN1011, N = 18): 6 (33.3) | Lethargy ([3]; MAD All SN1011, N = 18): 1 (5.6) | Mouth ulceration ([3]; MAD All SN1011, N = 18): 1 (5.6) | Oropharyngeal pain ([3]; MAD All SN1011, N = 18): 1 (5.6) | Sinus arrythmia ([3]; MAD All SN1011, N = 18): 1 (5.6) | Treatment discontinuation due to AEs ([3]; MAD All SN1011, N = 18): 0 | Upper respiratory tract infection ([3]; MAD All SN1011, N = 18): 1 (5.6) | selectivity for BTK over other kinases [4]: 700 fold | serious adverse events ([5]; all parts of the study): No serious adverse events; also recorded: no SAEs were reported | subjects who experienced AEs [5, 7]: 28 | total number of AEs [5, 7]: 55
